Source: PubChem BioAssay (SRMLSC)
This excerpt belongs to a sample that is enriched for hits.
bCat KO growth – beta-catenin-lacking colon tumor cell growth suppression. HCT116 beta-catenin knockout viability, CellTiter-Glo, 60 h; active compounds read low. viability, % at 10 µM. hit rate 1.5% among 140,000;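 active = viability at or under a set limit, the compound median less 4 SD, cut at about 6% in these data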;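 also: 0% = Hyamine 1622 control at 20 µM and 100% = untreated cell control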
PTEN del growth – suppresses growth of cells with PTEN deletion; HCT116 PTEN-null viability, CellTiter-Glo, 60 h; active compounds read low; viability, % at 10 µM; hit rate 1.2% among 140,000; AID 827;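 active = viability at or below a set limit, 4 SD under the median of all tested compounds, cut at about 3.7% in these data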;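 also: PTEN knockout HCT116 line with beta catenin targeted HCT116 as companion control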
Fibroblast inh – blocks proliferation of human lung fibroblasts; AID 719; LL 47 human lung fibroblast viability, ATP luminescence; active compounds read low; viability, % at 10 µM; hit rate 1.1% among 85,000;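 active = viability at or below 50% in the single dose screen; inactive = viability above 50%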;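 also: compound exposure lasted 72 h before the ATP readout; 100% = median luminescence of untreated cell-only wells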
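Signal: luminescent ATP detection, CellTiter-Glo; assay system: LL 47 human lung fibroblasts; input: 1,150 cells/well; incubation: overnight cell rest, 72 h compound treatment at 37 °C; measure: % viability versus median cells-only luminescence; medium: IMEM growth medium with 15% fetal bovine serum; dosing: compound addition at 0.1% DMSO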
HUVEC inhibit – human endothelial cell proliferation inhibition; HUVEC proliferation, CellTiter-Glo luminescence, 72 h; active compounds read low; viability, % at 10 µM (by protocol); hit rate 1.1% among 86,000; AID 648;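 active = viability at or below 30%; inactive = viability above 30%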;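 also: 100% = median luminescence of DMSO-only cell control wells on each plate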
H69AR growth 86K – blocks growth of human H69AR lung tumor cells. H69AR lung tumor viability, ATP luminescence, 72 h; active compounds read low. viability, % at 10 µM. hit rate 6% among 85,000;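 active = viability at or below 40%; inactive = viability above 40%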;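 also: multidrug resistant small cell line overexpressing MRP-1 efflux transporter; 100% = mean luminescence of untreated control wells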
Starred values were filed as active, the others as inactive; . = no result given.

SMILES	bCat KO growth	PTEN del growth	Fibroblast inh	HUVEC inhibit	H69AR growth 86K
CCCc1cc(=O)[nH]c(-n2[nH]c3c(c2=O)CCCC3)n1	4.7*	9.8	.	.	.
CSCCC(NC(N)=O)C(=O)N(C)CC(=O)Nc1cc(C)ccc1C (centres undefined)	81.7	97.2	102.4	101.8	91.5
Cc1ccccc1OCc1nnc(SCC(=O)Nc2ccc3c(c2)oc2ccccc23)n1C	92.4	97.7	61.1	59.8	21.1*
COc1ccccc1N1CCN(Cc2ccc(O)c3ncccc23)CC1	3.3*	1.7*	.	.	.
O=C(Nc1ccc(-c2nc3ccccc3[nH]2)cc1)c1ccc2c(c1)OCO2	2.6*	2.5*	.	.	.
Cc1[nH]c2c(ccc3ccccc32)c1C1C(CCN)C1(C)C (centres undefined)	1.9*	1.8*	2.7*	2.4*	4.4*
O=C(NC1CCCCC1)c1ccc(Cn2cc(Br)cn2)o1	92.7	91.4	.	90.0	93.5
COc1ccc2nc(NCCO)[nH]c2c1	97.0	101.7	100.2	97.6	90.8
Cc1cc(NCCN2CCOCC2)n2ncc(-c3ccccc3)c2n1	74.9	79.6	92.8	96.0	25.4*
Cc1cc(Cl)ccc1NC(=O)NC1CCN(S(=O)(=O)c2ccc(F)cc2)CC1	79.0	73.1	95.9	94.4	39.3*
CCOC(=O)c1c(-c2ccco2)csc1NC(=O)CSc1nnc(N)s1	84.5	93.6	111.0	91.7	65.9
Cc1cc(C)n(-c2nc3ccccc3c(=O)n2OCC(=O)OCc2ccccc2)n1	4.7*	2.8*	26.8*	59.9	9.8*
COc1ccc(NC(=O)Cn2nnc(-c3ccccc3NC(=O)c3ccco3)n2)cc1	14.7	11.7	47.6*	21.4*	4.3*
C=C1C(=O)C=C2CN(C(=O)c3ccccc3)[C@@](Cc3ccc(F)cc3)(C(=O)OC)[C@@H]12	0.9*	1.0*	.	.	.
CCOC(=O)c1c(C)c(C(=O)Nc2ccc3c(c2)OCO3)c(C)n1C	79.0	92.1	97.4	87.1	83.7
Cc1cccc(N(C)C(=O)c2cc3cc4ccc(C)cc4nc3o2)c1	40.1	41.9	67.7	60.4	18.6*
COc1ccc(C(=O)c2sc(NC(C)C)nc2N)cc1OC	70.3	59.1	104.2	105.7	81.4
C=C(C)Cn1c(CCNC(=O)CC)nc2ccccc21	92.7	85.0	.	.	.
CN1c2ccccc2C(C)(C)C12CC(CCl)=NO2 (centres undefined)	81.5	82.4	95.8	90.1	4.5*
Cc1cc(C)n(/N=C/c2cccc(O)c2)c(=O)c1C(N)=O	102.1	105.6	101.9	105.0	96.0
CC1(C)Cc2[nH]c(=O)c(C#N)cc2CS1	86.0	87.8	100.6	96.5	89.5
CN(C)CCCN1c2ccccc2Sc2ccccc21	64.1	54.3	90.1	90.1	57.0
Cc1cc(NCCCn2ccnc2)n2nc(-c3ccc(F)cc3)cc2n1	72.1	80.7	88.3	92.3	66.7
Cc1ccc2c(c1)c1c3n2CCN(C(=O)CN2CCN(C)CC2)C3CCC1 (centres undefined)	1.0*	0.8*	62.9	22.8*	92.0
COc1ccc(C2c3c(ncn(Cc4ccco4)c3=N)Oc3ccc4ccccc4c32)cc1 (centres undefined)	2.2*	1.6*	.	.	.
SMILES	bCat KO growth	PTEN del growth	Fibroblast inh	HUVEC inhibit	H69AR growth 86K
CCN(CC(=O)NCCc1ccc(S(N)(=O)=O)cc1)Cc1nc2cc(OC)c(OC)cc2c(=O)[nH]1	93.0	100.5	.	.	.
c1ccc(Nc2ccccn2)cc1	99.5	98.3	100.7	85.3	91.3
O=C(c1ccccc1)c1ccc2nc(N3CCN(C(=O)c4ccco4)CC3)c3nncn3c2c1	53.1	42.5	88.7	69.9	18.4*
Cc1cccc(NCc2ccccc2O)n1	101.4	94.4	102.4	85.6	102.6
CCOc1ccc2cc(/C=C/C(=O)c3ccco3)c(Cl)nc2c1	7.8	7.2	97.4	76.5	2.4*
CC(C)(C)n1ncc2c(=O)n(CC(=O)NCc3ccccc3)cnc21	35.8	32.3	79.7	57.7	23.5*
Cc1ccc2c(C)nc(Nc3nc(CSc4nnc(C)s4)cc(=O)[nH]3)nc2c1	80.2	87.3	45.6*	16.6*	34.6*
C=CCn1c(SCC(=O)Nc2sccc2C(N)=O)nc2ccccc2c1=O	75.5	76.4	87.6	58.7	31.3*
Cc1c(C(=S)Nc2ccccc2)cnn1-c1ccc([N+](=O)[O-])cc1	71.5	66.0	.	.	.
O=C(Nc1nnc(-c2ccc3c(c2)CCCC3)o1)c1ccccc1	12.6	11.2	64.1	22.7*	38.1*
O=C1CSC(=S)N1c1cccnc1	110.2	99.8	102.7	94.2	101.3
COc1ccc(CCNC(=O)c2ccc3c(=O)n(Cc4ccco4)c(=S)[nH]c3c2)cc1OC	91.7	78.0	100.6	40.8	10.6*
Cc1ccc(N(CC(=O)NCCc2ccc(F)cc2)S(=O)(=O)c2ccc(Cl)c([N+](=O)[O-])c2)c(C)c1	1.5*	1.4*	.	.	.
CN1CCN(c2ccccc2NC(=O)c2ccc(OCc3ccccc3)cc2)CC1	3.4*	6.4	94.9	17.1*	.
COc1ccccc1N1CCN(C(=O)c2cc(-c3ccc(Cl)cc3)on2)CC1	96.6	91.9	101.8	103.6	91.7
CCn1c(=O)c2c(nc(SCc3ccccn3)n2C)n(C)c1=O	93.5	103.4	98.2	100.6	78.5
O=C(Nc1ccc(-c2nc3c(ccc4ccccc43)o2)cc1)c1ccco1	19.4	16.3	40.2*	68.7	19.2*
CCc1ccc2c(c1)C1(NN=C(c3ccc(C)cc3)S1)C(=O)N2 (centres undefined)	1.4*	1.7*	47.3*	9.8*	2.3*
CCOc1c(OC(C)=O)ccc(/C=C/c2ccc3cccc(OC(C)=O)c3n2)c1[N+](=O)[O-]	1.5*	3.2*	.	.	.
CC(C)[C@H](NC(=O)c1cccc(S(=O)(=O)N2CCOCC2)c1)C(=O)Nc1nc2ccccc2s1	75.1	79.6	.	.	.
Nc1c(Cl)ncnc1N/N=C/c1ccccn1	2.5*	3.4*	.	.	.
Cc1ccc(C)c(NC(=O)CN(C)C(=O)[C@@H](NC(=O)c2ccc(C(C)(C)C)cc2)C(C)C)c1	99.7	101.9	.	.	.
Cc1ccc(C(=O)NCCc2ccncc2)cc1	98.6	109.6	106.5	109.4	98.8
Nc1c(Cl)ncnc1N/N=C/c1ccc2ccccc2n1	5.1*	3.0*	.	.	.
N#Cc1cc2sc3nc4ccccc4n3c2cc1C#N	102.1	105.3	94.2	81.0	84.6
Cc1ccc(-c2nc3ccccn3c2NCc2ccc3c(c2)OCO3)cc1	81.3	72.3	93.1	77.6	76.6
